UBC13 polyUb – blocks human UBC13 polyubiquitin chain formation; TR-FRET; inhibition, % at 20 µM; 330,000 tested, 0.47% active; in the data active = inhibition above about 45%, passing the limit was not always enough
Apaf-1 inh – human Apaf-1 inhibition; O14727; reconstituted apoptosome caspase-3 activity, DEVD-Rh110 fluorescence; inhibition, % at 20 µM; 330,000 tested, 0.71% active; AID 489030; active = inhibition of at least 40% at 20 µM
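Assay system: Apoptosome proteins | Medium: pH 7.5 Hepes buffer with CHAPS, BSA, DTT | Also added: Cytochrome c and DEVD-Rh110 substrate | Times: 30 min plus 50 min, RT | Detection: Rhodamine 110 fluorescence at Ex 480/Em 540 nm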
MPTP inh – permeability transition pore inhibition | 360,000 tested, 1.4% active | isolated mouse mitochondria, Ca2+ swelling absorbance, 30 min | inhibition, % at 10 µM;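 active = inhibition of 50% or more, scaled per plate between neutral and stimulator controls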
hiPSC survival – hiPSC single-cell survival enhancement | survival enhancement, % at 20 µM | 360,000 tested, 0.044% active | ATPlite luminescence; 100% = ROCK inhibitor wells, 0% = DMSO | AID 602274; in the data active = survival enhancement above about 18%;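 also: cells exposed to compounds for 16 hours before the ATP read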
Exocytosis inh – lytic granule exocytosis inhibition; inhibition, % at 10 µM; AID 651702; TALL-104 LAMP-1 surface exposure, flow cytometry; cells stimulated with thapsigargin and PMA; 360,000 tested, 0.66% active;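 active = inhibition above about 55%, limit read from the data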
MIN6 prolif – induces beta-cell replication in MIN6 cells. MIN6 cells proliferation, ATPlite luminescence, 48 h; cells starved in 0.2% serum; 100% = growth in 10% serum. proliferation, % at 10 µM. 330,000 tested, 0.29% active;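 active = compounds whose signal lies at least 3.5 SD above the mean of all wells on their plate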
MPTP counter – membrane potential counter-screen of mitochondrial pore inhibitors; shares compounds with MPTP inh; isolated mitochondria, Rhodamine 123 fluorescence; inhibition, % at 10 µM; 5,000 tested, 78% active; AID 624504; in the data active = inhibition above about 22%
MPTP swell DR – MPTP inhibition, dose response swelling confirmation; shares compounds with MPTP inh; isolated mitochondria swelling, absorbance; IC50, µM; 780 tested, 58% active; in the data active = IC50 below about 20 µM
MPTP counter DR – counter-screen for mitochondrial permeability transition pore inhibitors, dose response; shares compounds with MPTP inh; isolated mitochondria counterscreen, fluorescence read-out; IC50, µM; 780 tested, 49% active; in the data active = IC50 below about 80 µM
Hits are given with their value; n = inactive; x = not tested or not shown; + = active, no number. In the library only some 3% were active in any assay of this set; here they are far more common.

SMILES | UBC13 polyUb | Apaf-1 inh | MPTP inh | hiPSC survival | Exocytosis inh | MIN6 prolif | MPTP counter | others
Oc1ccc(Cl)cc1Cc1cc(Cl)ccc1O | n | n | 86 | n | n | n | 86
CCOC(=O)N1CCC(N(CCOC)C(=O)Nc2ccc(Cl)cc2)CC1 | n | n | 64 | n | n | n | 77
Cc1ccccc1S(=O)(=O)Cc1ccc(C(=O)NCCCN2CCCC(C)C2)o1 (configuration not stated) | n | n | n | n | n | n | x
CCCCOC(=O)c1[nH]c2c(c1C)C(=O)CC(c1cc(OC)c(OC)c(OC)c1)C2 (configuration not stated) | n | n | 70 | n | n | n | 90
CCNC(=S)N(CCCN(C)C)Cc1cc2cc3c(cc2[nH]c1=O)OCCO3 | n | n | n | n | n | n | x
O=C(N/N=C\c1ccc([N+](=O)[O-])o1)C1COc2ccccc2O1 (configuration not stated) | n | n | n | n | n | n | x
CCCn1c(CCNc2nc(-c3cccc(Br)c3)cs2)nc2ccccc21 | x | x | n | n | n | x | x
CC(C)C[C@@H](CN1CCC[C@H]1CN1C(=O)C(=O)NC[C@@H]1Cc1ccccc1)N1C[C@H](Cc2ccc(O)cc2)N(CCc2ccccc2)C(=O)C1=O | x | x | n | n | n | x | x
O=C(Nc1ccccc1C(=O)O)c1cc(S(=O)(=O)N2CCOCC2)c(Br)s1 | n | n | n | n | n | n | x
O=C(Nc1ccc(F)cc1F)N1CCCN(c2ccc([N+](=O)[O-])cn2)CC1 | n | n | n | n | n | n | x
COc1ccc(CCNC(=O)Cc2cc(OC)c(OC)cc2Br)cc1OC | n | n | n | n | n | n | x
c1ccc(C[C@H]2CN=C(Nc3ccccc3)N2CC2CCCC2)cc1 | x | x | n | n | n | x | x
O=C(c1ccccc1)c1ccc(Cn2cc(-c3ccccc3)nn2)cc1 | n | n | 84.6 | n | n | n | 98.8
CCOC(=O)C1(CCOc2ccccc2)CCN(Cc2cccs2)CC1 | n | n | 52 | n | n | n | n | MPTP swell DR=17;MPTP counter DR=48
O=C(N/N=C/c1ccc(-n2ccnc2)cc1)c1cccs1 | n | n | n | n | n | n | x
O=C(Nc1cccs1)Nc1ccc(Br)cc1F | n | n | 82.5 | n | n | n | 80.4
O=C(NNc1nc2c(F)cccc2s1)c1ccc(F)cc1 | n | n | 66 | n | n | n | 90
CC(C)C[C@H]1CNC(=S)N1C[C@H]1CCCN1C[C@H](Cc1ccc(O)cc1)N1C[C@H](Cc2ccc(O)cc2)N(CCc2ccccc2)C1=S | x | x | n | n | n | x | x
Cc1ccc(Nc2nc(N3CCOCC3)nc(N3CCOCC3)n2)cc1 | n | n | n | n | n | n | x
N#CC1=C(N)NC(SCc2ccccc2)=C(C#N)C12CCCCC2 | n | n | 68.2 | n | n | n | 74.4
CC(C)C[C@@H](CN1CCCC1CN1C(=S)NC[C@@H]1Cc1ccccc1)N1C[C@H](Cc2ccccc2)N(CC2CCCCCC2)C1=S (some centres not stated) | x | x | n | n | n | x | x
CC(=O)COC(=O)c1cc(-c2ccc(C)cc2)nc2ccccc12 | n | n | n | n | n | n | x
CCC(Oc1cc(Cl)ccc1Cl)C(=O)N1CCCN(C)CC1 (configuration not stated) | n | n | n | n | n | n | x
Cc1ccc(C)c(S(=O)(=O)C(C#N)c2nc3ccccc3nc2N2CCOCC2)c1 (configuration not stated) | n | n | 53 | n | n | n | 73
Nc1c(C(=O)Nc2ccccc2)sc2nc(N3CCOCC3)c3c(c12)CCCC3 | x | x | n | n | n | x | x
SMILES | UBC13 polyUb | Apaf-1 inh | MPTP inh | hiPSC survival | Exocytosis inh | MIN6 prolif | MPTP counter | others
Cc1cc(=O)n2[nH]c(SCc3ccc(Cl)cc3)nc2n1 | n | n | n | n | n | n | x
CCc1ccc(CNC(=O)c2cc3c(C)nc4ccccc4c3o2)cc1 | n | n | n | n | n | n | x
CCCCCCCNC(=O)C1(CC2CC(c3ccc(Cl)cc3)=NO2)CCN(C(=O)Cc2ccc(F)cc2)CC1 (configuration not stated) | n | n | n | n | n | n | x
CN(NS(=O)(=O)c1ccc(Br)cc1)c1nc(C(F)(F)F)nc2ccccc12 | n | n | 73 | n | n | n | 86
OC(c1ccc(Cl)cc1)c1ncc(-c2cccc(F)c2)[nH]1 (configuration not stated) | x | x | n | n | n | x | x
Cc1ccc(NC(=O)c2cc3cccc([N+](=O)[O-])c3[nH]2)cc1 | n | n | 64.2 | n | n | n | 61.2
O=C(Nc1nc(=S)ss1)c1ccc(Cl)cc1Cl | x | x | 88 | n | n | x | 64
CSc1ccccc1OCc1cc(C(=O)N2CCC(c3ccncc3)CC2)no1 | n | n | 60 | n | n | n | 91
Fc1ccc(NC(=S)Nc2cccc(Cl)c2)cc1 | n | n | 86 | n | n | n | 97
Cc1nc2ccc(S(=O)(=O)Nc3cccc(-c4nc5cccnc5s4)c3C)cc2s1 | n | n | 97.8 | n | n | n | 88.4
CC(C)CC(=O)Nc1ccc(C(=O)COC(=O)CN2C(=O)NC3(CCCCC3C)C2=O)cc1 (configuration not stated) | n | n | n | n | n | n | x
Cc1nc2cc(-c3ccsc3-n3c(C)ccc3C)[nH]n2c(=O)c1Cl | n | n | 67 | n | n | n | 51
O=C(NCCCSc1ccccc1)c1cc(Cl)ccc1O | n | n | 82 | n | n | n | 83
COc1cccc(CNC(=O)c2cc3c(C)nc4ccccc4c3o2)c1 | n | n | 60 | n | n | n | 34
CC1=CC2C(C3C=CC2(C)C(=O)C3(C)O)C(C)(O)C1=O (configuration not stated) | x | x | n | n | n | x | x
O=[N+]([O-])c1cccc(S(=O)(=O)Nc2nc3ccccc3nc2Nc2cccc(S(=O)(=O)N3CCCCC3)c2)c1 | x | x | 60 | n | n | x | 30
CCOC(=O)c1ccc(N/C=C\C(=O)c2cccc(OC)c2)cc1 | n | n | n | n | n | n | x
O=C(NC1CCCC1)c1cc(COc2ccc3ncccc3c2)on1 | n | n | 95 | n | n | n | 94
Cc1ccccc1OCC(=O)Nc1ccc([N+](=O)[O-])cc1 | n | n | n | n | n | n | x
CCOC(=O)C(=N/O)/C(C)=N/NC(=O)C(=O)Nc1ccc(Cl)cc1 | n | n | 82 | n | n | n | 69
Cc1ccccc1/C=N/NC(=O)c1ccc(-n2cnnn2)cc1 | n | n | n | n | n | n | x

Bioassay records from PubChem BioAssay.
